In brackets after ≈: the same amount, converted by molar mass.
How the values were obtained:
[1] = tested on: Candida albicans; test: In vitro evaluation of minimum inhibitory concentration against Candida albicans 76; format: functional
Outline: (§1)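 Stocks are 800 μg/mL in 50% ethanol. Each plate gets 10 μL of inoculum at 10^5 cfu/mL. Incubation at 25 °C, 48 h for yeasts and 120 h for dermatophytes and molds. Organisms are ATCC strains or clinical isolates.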

[2] = tested on: Candida albicans; test: In vivo evaluation of minimum inhibitory concentration against Candida albicans 60; format: functional
Outline: (§2)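 Broth macrodilution MIC following NCCLS M27-P, in RPMI-1640 buffered with 0.165 M MOPS. Fluconazole was dissolved in water and other drugs in DMSO. C. parapsilosis ATCC 22019 served as the reference strain in every run. MIC was the lowest concentration giving turbidity at or below the 80% inhibition standard.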

[3] = tested on: Rattus norvegicus; test: In vivo evaluation of antifungal activity against vaginal candidosis in rat at dose 0.5 mg/kg on 15th day; format: functional
Outline: (§3)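 Female Wistar rats, 10 per group, received estradiol 25 mg/kg sc on day -5. On day 0 they were infected intravaginally with C. albicans by sterile swab. Infection was confirmed on day 3 by culturing the swab in TSB and then on Sabouraud agar. Oral dosing was once daily on days 3, 4 and 5; controls got vehicle only. Vaginal swabs taken on days 10 and 15 were cultured and read the next day.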

[4] = tested on: Rattus norvegicus; test: In vivo evaluation of antifungal activity against vaginal candidosis in rat at dose 0.5 mg/kg on 10th day; format: functional; outline: as §3
[5] = tested on: Rattus norvegicus; test: In vivo evaluation of antifungal activity against vaginal candidosis in rat at dose 0.25 mg/kg on 10th day; format: functional
Outline: (§4)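 Groups of 10 female Wistar rats given estradiol 25 mg/kg sc on day -5, infected intravaginally with C. albicans by sterile swab on day 0; infection confirmed on day 3 by swab culture (TSB, then Sabouraud agar). Oral dosing once daily on days 3, 4, 5; vehicle controls. Vaginal swabs cultured on days 10 and 15; read-out % cured (culture-negative).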

[6] = tested on: Kluyveromyces marxianus; test: In vitro evaluation of minimum inhibitory concentration against Candida pseudotropicalis 13; format: functional; outline: as §1
[7] = tested on: Mus sp.; test: In vivo evaluation of % survival rate after peroral administration on 7th day at dose 1 mg/kg; format: functional; settings: route oral, 1 mg/kg
[8] = tested on: Mus sp.; test: In vivo evaluation of % survival rate after peroral administration on 3rd day at dose 1 mg/kg; format: functional; settings: route oral, 1 mg/kg
[9] = tested on: Mus sp.; test: In vivo evaluation of % survival rate after peroral administration on 9th day at dose 1 mg/kg; format: functional; settings: route oral, 1 mg/kg
[10] = tested on: Rattus norvegicus; test: In vivo evaluation of antifungal activity against vaginal candidosis in rat at dose 0.25 mg/kg on 15th day; format: functional; outline: as §4
[11] = tested on: Mus sp.; test: In vivo evaluation of % survival rate after peroral administration on 5th day at dose 1 mg/kg; format: functional; settings: route oral, 1 mg/kg
[12] = tested on: Mus sp.; test: In vivo evaluation of % survival rate after peroral administration on 9th day at dose 2.5 mg/kg; format: functional; settings: Mus sp., po
[13] = tested on: Nakaseomyces glabratus; test: In vitro evaluation of minimum inhibitory concentration against Torulopsis glabrata 78; format: functional; settings: Nakaseomyces glabratus; read-out: MIC; outline: as §1
[14] = tested on: Mus sp.; test: In vivo evaluation of % survival rate after peroral administration on 5th day at dose 2.5 mg/kg; format: functional; settings: Mus sp., po
[15] = tested on: Meyerozyma guilliermondii; test: In vitro evaluation of minimum inhibitory concentration against Candida guilliermondii 26; format: functional; outline: as §1
[16] = tested on: Candida parapsilosis; test: In vitro evaluation of minimum inhibitory concentration against Candida parapsilosis 61; format: functional; outline: as §1
[17] = tested on: Trichophyton rubrum; test: In vitro evaluation of minimum inhibitory concentration against Trichophyton rubrum 90; format: functional; settings: Trichophyton rubrum; read-out: MIC; outline: as §1
[18] = tested on: Rhodotorula mucilaginosa; test: In vitro evaluation of minimum inhibitory concentration against Rhodotorula rubra 16; format: functional; settings: Rhodotorula mucilaginosa; read-out: MIC; outline: as §1
[19] = tested on: Aspergillus niger; test: In vitro evaluation of minimum inhibitory concentration against Aspergillus niger 18; format: functional; settings: Aspergillus niger; read-out: MIC; outline: as §1
[20] = tested on: Candida tropicalis; test: In vitro evaluation of minimum inhibitory concentration against Candida tropicalis 2.11; format: functional; outline: as §1
[21] = tested on: Aspergillus flavus; test: In vitro evaluation of minimum inhibitory concentration against Aspergillus flavus 19; format: functional; settings: Aspergillus flavus; read-out: MIC; outline: as §1
[22] = tested on: Pichia kudriavzevii; test: In vitro evaluation of minimum inhibitory concentration against Candida krusei 70; format: functional; settings: Pichia kudriavzevii; read-out: MIC; outline: as §1
[23] = tested on: Microsporum canis; test: In vitro evaluation of minimum inhibitory concentration against Microsporum canis 47; format: functional; settings: Microsporum canis; read-out: MIC; outline: as §1
[24] = tested on: Trichophyton benhamiae; test: In vitro evaluation of minimum inhibitory concentration against Trichophyton mentagrophytes 23; format: functional, Arthroderma benhamiae; settings: Trichophyton benhamiae; read-out: MIC; outline: as §1
[25] = tested on: Mus sp.; test: In vivo evaluation of % survival rate after peroral administration on 3rd day at dose 2.5 mg/kg; format: functional; settings: Mus sp., po
[26] = tested on: Mus sp.; test: In vivo evaluation of % survival rate after peroral administration on 7th day at dose 2.5 mg/kg; format: functional; settings: Mus sp., po
[27] = tested on: Nannizzia gypsea; test: In vitro evaluation of minimum inhibitory concentration against Microsporum gypseum 22; format: functional; settings: Nannizzia gypsea; read-out: MIC; outline: as §1
[28] = tested on: Candida albicans; test: In vivo evaluation of minimum inhibitory concentration against Candida albicans 406; format: functional; outline: as §2
[29] = tested on: Aspergillus fumigatus; test: In vivo evaluation of minimum inhibitory concentration against Aspergillus fumigatus 33; format: functional; settings: in the assay text read “In vitro” for “In vivo”
Outline: (§5)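 Agar dilution MIC. Inocula were 10^5 cfu/mL; 10 µL was spotted onto Kimmig's agar with 0.5% glycerol containing twofold drug dilutions (80 to 0.025 µg/mL). Drug stocks were 800 µg/mL in 50% ethanol. Plates were incubated at 25 °C, 48 h for yeasts and 120 h for molds and dermatophytes.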

[30] = tested on: Candida albicans; test: In vivo evaluation of minimum inhibitory concentration against Candida albicans 76; format: functional; outline: as §2
[31] = tested on: Aspergillus fumigatus; test: In vitro evaluation of minimum inhibitory concentration against Aspergillus fumigatus 33; format: functional; settings: Aspergillus fumigatus; read-out: MIC; outline: as §1
[32] = tested on: Meyerozyma guilliermondii; test: In vivo evaluation of minimum inhibitory concentration against Candida guilliermondii 26; format: functional; settings: in the assay text read “In vitro” for “In vivo”; outline: as §5
[33] = tested on: Nakaseomyces glabratus; test: In vivo Evaluation of minimum inhibitory concentration against Torulopsis glabrata 78; format: functional; settings: in the assay text read “In vitro” for “In vivo”; outline: as §1
[34] = tested on: Mus musculus; test: In vivo evaluation of % survival rate after peroral administration on 3rd day at dose 5 mg/kg; format: functional; settings: route oral
[35] = tested on: Mus musculus; test: In vivo evaluation of % survival rate after peroral administration on 9th day at dose 5 mg/kg; format: functional; settings: route oral
[36] = tested on: Mus musculus; test: In vivo evaluation of % survival rate after peroral administration on 7th day at dose 5 mg/kg; format: functional; settings: route oral
[37] = tested on: Mus musculus; test: In vivo evaluation of % survival rate after peroral administration on 5th day at dose 5 mg/kg; format: functional; settings: route oral
[38] = Meyerozyma guilliermondii, read-out: MIC
[39] = Lodderomyces parapsilosis, read-out: MIC
[40] = Candida albicans, read-out: MIC
[41] = Candida tropicalis, read-out: MIC
[42] = Kluyveromyces marxianus, read-out: MIC

SMILES: C[C@H]1N(C(=O)c2ccc(C(F)(F)F)cc2)CC(=O)O[C@@]1(Cn1cncn1)c1ccc(F)cc1F
- MIC [1]: 80 µg/mL (≈ 167 µM)
- MIC [2]: 40 µg/mL (≈ 83.3 µM)
- Cure rate [3]: 90%
- Cure rate [4]: 90%
- Cure rate [5]: 10%
- MIC [6]: 80 µg/mL (≈ 167 µM)
- Survival [7]: 90%
- Survival [8]: 100%
- Survival [9]: 10%
- Cure rate [10]: 0%
- Survival [11]: 100%

SMILES: C[C@H]1N(C(=O)c2ccc(C(F)(F)F)cc2)CC(=O)O[C@@]1(Cn1cncn1)c1ccc(C(F)(F)F)cc1 (racemic)
- survival at 2.5 mg/kg [12]: 10%
- MIC [13]: > 80 µg/mL
- survival at 2.5 mg/kg [14]: 20%
- MIC [15, 38]: > 80 µg/mL
- MIC [16, 39]: > 80 µg/mL
- MIC [1, 40]: > 80 µg/mL
- MIC [2, 40]: > 80 µg/mL
- MIC [17]: > 80 µg/mL
- MIC [18]: > 80 µg/mL
- MIC [19]: > 80 µg/mL
- MIC [20, 41]: > 80 µg/mL
- MIC [21]: > 80 µg/mL
- MIC [6, 42]: 80 µg/mL (≈ 156 µM)
- MIC [22]: > 80 µg/mL
- MIC [23]: > 80 µg/mL
- MIC [24]: > 80 µg/mL
- survival at 2.5 mg/kg [25]: 20%
- survival at 2.5 mg/kg [26]: 10%
- MIC [27]: > 80 µg/mL
- MIC [28, 40]: > 80 µg/mL
- MIC [29]: > 80 µg/mL

SMILES: C[C@H]1N(C(=O)c2ccc(OCC(F)(F)F)cc2)CC(=O)O[C@@]1(Cn1cncn1)c1ccc(F)cc1F (racemic)
- MIC [30]: 80 µg/mL (≈ 157 µM)
- survival at 2.5 mg/kg [12]: 70%
- MIC [13]: > 80 µg/mL
- survival at 2.5 mg/kg [14]: 100%
- MIC [16, 39]: > 80 µg/mL
- MIC [17]: > 80 µg/mL
- MIC [18]: > 40 µg/mL
- MIC [19]: > 80 µg/mL
- MIC [21]: > 80 µg/mL
- MIC [31]: > 80 µg/mL
- MIC [6, 42]: 40 µg/mL (≈ 78.4 µM)
- MIC [22]: > 80 µg/mL
- MIC [23]: > 80 µg/mL
- MIC [24]: > 80 µg/mL
- MIC [32]: > 80 µg/mL
- survival at 2.5 mg/kg [25]: 100%
- survival at 2.5 mg/kg [26]: 100%
- MIC [27]: > 80 µg/mL

SMILES: C[C@H]1N(C(=O)c2ccc(OC(F)(F)F)cc2)CC(=O)O[C@@]1(Cn1cncn1)c1ccc(F)cc1F (racemic)
- MIC [30]: 80 µg/mL (≈ 161 µM)
- survival at 2.5 mg/kg [12]: 90%
- MIC [13]: > 80 µg/mL
- survival at 2.5 mg/kg [14]: 100%
- MIC [15, 38]: > 80 µg/mL
- MIC [16, 39]: > 80 µg/mL
- MIC [17]: > 80 µg/mL
- MIC [18]: > 40 µg/mL
- MIC [19]: > 80 µg/mL
- MIC [21]: > 80 µg/mL
- MIC [31]: > 80 µg/mL
- MIC [6, 42]: 40 µg/mL (≈ 80.6 µM)
- MIC [22]: > 80 µg/mL
- MIC [23]: > 80 µg/mL
- MIC [24]: > 80 µg/mL
- survival at 2.5 mg/kg [25]: 100%
- survival at 2.5 mg/kg [26]: 100%
- MIC [27]: > 80 µg/mL

SMILES: C[C@H]1N(C(=O)c2ccc(C(F)(F)F)cc2)CC(=O)O[C@@]1(Cn1cncn1)c1ccc(Cl)cc1Cl (stereo in doubt; (+)-32a)
- MIC [15]: >80 µg/mL
- MIC [16]: >80 µg/mL
- MIC [1]: >80 µg/mL
- MIC [2]: >80 µg/mL
- MIC [33]: > 80 µg/mL
- MIC [20]: >80 µg/mL
- MIC [6]: >80 µg/mL
- Survival [7]: 0%
- Survival [8]: 0%
- Survival [9]: 0%
- Survival [11]: 0%
- MIC [28]: >80 µg/mL

SMILES: C[C@H]1N(C(=O)c2ccc(C(F)(F)F)cc2)C[C@H](O)O[C@@]1(Cn1cncn1)c1ccc(F)cc1F (stereo in doubt; (+)-39a)
- MIC [16]: >80 µg/mL
- MIC [2]: >80 µg/mL
- survival at 5 mg/kg [34]: 40%
- survival at 5 mg/kg [35]: 0%
- survival at 5 mg/kg [36]: 0%
- MIC [6]: >80 µg/mL
- survival at 5 mg/kg [37]: 0%
- MIC [28]: >80 µg/mL

SMILES: C[C@H]1N(C(=O)c2ccc(C(F)(F)F)cc2)CC(=O)O[C@@]1(Cn1cncn1)c1ccc(Cl)cc1Cl (stereo in doubt; (-)-32a)
- MIC [13]: > 80 µg/mL
- MIC [15, 38]: 80 µg/mL (≈ 156 µM)
- MIC [16, 39]: 40 µg/mL (≈ 77.9 µM)
- MIC [1]: 20 µg/mL (≈ 39 µM)
- MIC [2]: 10 µg/mL (≈ 19.5 µM)
- MIC [17]: > 80 µg/mL
- Cure rate [3]: 100%
- MIC [18]: > 80 µg/mL
- MIC [19]: > 80 µg/mL
- Cure rate [4]: 80%
- Cure rate [5]: 70%
- MIC [20, 41]: 40 µg/mL (≈ 77.9 µM)
- MIC [21]: > 80 µg/mL
- MIC [31]: > 80 µg/mL
- MIC [6]: 10 µg/mL (≈ 19.5 µM)
- MIC [22]: > 80 µg/mL
- Survival [7]: 70%
- MIC [23]: > 80 µg/mL
- MIC [24]: > 80 µg/mL
- Survival [8]: 100%
- Survival [9]: 10%
- Cure rate [10]: 70%
- MIC [27]: > 80 µg/mL
- Survival [11]: 100%
- MIC [28]: 5 µg/mL (≈ 9.74 µM)
